What was measured:
Motilin receptor [1] = target: T1, Motilin receptor (Homo sapiens, UniProt O43193); assay: Displacement of [125I]motilin from human MOTR
Method in brief: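 Competition binding on isolated membranes expressing human motilin receptor, with radioiodinated porcine motilin ([125I]-motilin) as tracer. 11-point concentration curves gave Ki, with a top test concentration of 10 µM. Compounds came from 10 mM DMSO stocks stored at -60 °C.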

Motilin receptor [2] = target: T1, Motilin receptor; assay: Activity at human MOTR expressed in CHO cells assessed as inhibition of motilin-induced calcium release upto 10 uM; format: functional, cell-based; settings: filed as antagonist
Method in brief: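 Aequorin luminescence assay on whole CHO cells expressing cloned human motilin receptor, measuring inhibition of motilin-induced Ca2+ release. Agonist activity was also checked at concentrations up to 10 µM. Compounds were TFA salts held as 10 mM DMSO stocks at -60 °C.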

T1 sequence (O43193 whole entry): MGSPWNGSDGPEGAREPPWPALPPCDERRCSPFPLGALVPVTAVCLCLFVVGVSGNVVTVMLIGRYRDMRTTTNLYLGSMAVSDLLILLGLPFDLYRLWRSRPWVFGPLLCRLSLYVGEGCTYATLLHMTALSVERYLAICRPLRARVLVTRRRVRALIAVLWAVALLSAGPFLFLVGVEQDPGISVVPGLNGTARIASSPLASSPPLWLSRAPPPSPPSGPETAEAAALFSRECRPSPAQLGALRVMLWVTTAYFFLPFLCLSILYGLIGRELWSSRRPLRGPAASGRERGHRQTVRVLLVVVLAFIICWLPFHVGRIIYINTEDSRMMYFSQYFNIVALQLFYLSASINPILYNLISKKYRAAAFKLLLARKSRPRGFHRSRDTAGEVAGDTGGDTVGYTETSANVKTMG

Structure (SMILES)	Ki (Motilin receptor [1]) [nM]	Activity (Motilin receptor [2])
CCC[C@@H]1NC(=O)[C@@H](C(C)C)NC(=O)[C@@H](Cc2ccc(O)cc2)NCCCCc2ccccc2CCNC1=O	6060	Antagonist
CCC[C@@H]1NC(=O)[C@@H](C(C)C)NC(=O)[C@@H](Cc2ccc(O)cc2)N(C(C)=O)CCOc2ccccc2CCCNC1=O	6390	Antagonist
CCC[C@@H]1NC(=O)[C@@H](C(C)C)NC(=O)[C@@H](Cc2ccc(O)cc2)NCc2ccccc2CCCCNC1=O	> 10000	Antagonist
CCC[C@@H]1NC(=O)[C@@H](C(C)C)NC(=O)[C@H](Cc2ccc(O)cc2)NCCOc2ccccc2/C=C/CNC1=O	> 10000	Antagonist
CCC[C@@H]1NC(=O)[C@@H](CCC(=O)O)NC(=O)[C@@H](Cc2ccc(O)cc2)NCCOc2ccccc2/C=C/CNC1=O	4900	Antagonist
CCC[C@@H]1NC(=O)[C@@H](C(C)C)NC(=O)[C@@H](Cc2ccc(O)cc2)NCCCc2ccccc2CCCNC1=O	> 10000	Antagonist
CCC[C@@H]1NC(=O)[C@@H](C(C)C)NC(=O)[C@@H](Cc2ccc(O)cc2)NCCCc2ccccc2CCNC1=O	> 10000	Antagonist
CCC[C@@H]1NC(=O)[C@@H](C(C)C)NC(=O)[C@@H](c2ccccc2)NCCOc2ccccc2CCCNC1=O	> 10000	Antagonist
CCC[C@@H]1NC(=O)[C@@H](CO)NC(=O)[C@@H](Cc2ccc(O)cc2)NCCOc2ccccc2/C=C/CNC1=O	> 10000	Antagonist
CCC[C@@H]1NC(=O)[C@@H](C(C)C)N(C)C(=O)[C@@H](Cc2ccc(O)cc2)NCCOc2ccccc2CCCNC1=O	> 10000	Antagonist
CCC[C@@H]1NC(=O)[C@@H](C(C)C)NC(=O)[C@@H](Cc2ccc(O)cc2)NCCc2ccccc2CCCNC1=O	> 10000	Antagonist
CCC[C@@H]1NC(=O)[C@@H](C(C)C)NC(=O)[C@@H](C(C)C)NCCOc2ccccc2/C=C/CNC1=O	3570	Antagonist
CCC[C@@H]1NC(=O)[C@@H](C(C)C)NC(=O)[C@@H](CCC(=O)O)NCCOc2ccccc2/C=C/CNC1=O	> 10000	Antagonist
CCC[C@@H]1NC(=O)[C@@H](C(C)C)NC(=O)[C@@H](C)NCCOc2ccccc2/C=C/CNC1=O	> 10000	Antagonist
CCC[C@@H]1NC(=O)[C@@H](C(C)C)NC[C@@H](Cc2ccc(O)cc2)NCCOc2ccccc2CCCNC1=O	3240	Antagonist
CCC[C@@H]1NC(=O)[C@@H](C(C)C)NC(=O)[C@@H](Cc2ccc(O)cc2)NCCc2ccccc2/C=C\CCNC1=O	> 10000	Antagonist
CCC[C@H](NC(=O)[C@H](NC(=O)[C@@H](Cc1ccc(O)cc1)NCCOc1ccccc1/C=C/CNC(C)=O)C(C)C)C(N)=O	> 10000	Antagonist
CCC[C@H](NC(=O)[C@H](NC(=O)[C@H](N)Cc1ccc(O)cc1)C(C)C)C(N)=O	> 10000	Antagonist
CCC[C@@H]1NC(=O)[C@@H](C(C)C)NC(=O)[C@@H](CC2CCCCC2)NCCOc2ccccc2CCCNC1=O	3250	Antagonist

Stronger by Ki (Motilin receptor [1]), values ahead:

Ki (Motilin receptor [1]) [nM]	Activity (Motilin receptor [2])	Structure (SMILES)
2780	Antagonist	CCC[C@@H]1NC(=O)[C@@H](C(C)C)NC(=O)[C@@H](Cc2ccc(O)cc2)N(C)CCOc2ccccc2CCCNC1=O
2550	Antagonist	CC(C)[C@H]1NC(=O)[C@@H](Cc2ccc(O)cc2)NCCOc2ccccc2/C=C/CNC(=O)[C@H](CC(=O)O)NC1=O
2370	Antagonist	CCC[C@@H]1NC(=O)[C@@H](C(C)C)NNC(=O)[C@@H](Cc2ccc(O)cc2)NCCOc2ccccc2CCCNC1=O
1880	Antagonist	CCC[C@@H]1OC(=O)[C@@H](C(C)C)NC(=O)[C@@H](Cc2ccc(O)cc2)NCCOc2ccccc2CCCNC1=O
1520	Antagonist	CCC[C@@H]1NC(=O)[C@@H](Cc2ccccc2)NC(=O)[C@@H](Cc2ccc(O)cc2)NCCOc2ccccc2/C=C/CNC1=O
1490	Antagonist	CCC[C@@H]1NC(=O)[C@@H](C(C)C)NC(=O)[C@@H](CCc2ccccc2)NCCOc2ccccc2CCCNC1=O
1200	Antagonist	CCC[C@@H]1NC(=O)[C@@H](C(C)C)NC(=O)[C@@H](Cc2ccc(O)cc2)NCCCCCCCCNC1=O
982	Antagonist	CCC[C@@H]1NC(=O)[C@@H](C(C)C)NC(=O)[C@@H](Cc2ccc(O)cc2)NCCOc2ccccc2CCNC1=O
701	Antagonist	CCC[C@@H]1NC(=O)[C@@H](C(C)C)NC(=O)[C@@H](Cc2ccc(O)cc2)NC/C=C/CCNC1=O
664	Antagonist	CC(C)[C@H]1NC(=O)[C@@H](Cc2ccc(O)cc2)NCCOc2ccccc2/C=C/CNC(=O)[C@H](CCCCN)NC1=O
650	Antagonist	CC(C)[C@H]1NC(=O)[C@@H](Cc2ccc(O)cc2)NCCOc2ccccc2/C=C/CNC(=O)[C@H](CO)NC1=O
335	Antagonist	CCC[C@H]1NC(=O)[C@@H](C(C)C)NC(=O)[C@@H](Cc2ccc(O)cc2)NCCOc2ccccc2/C=C/CNC1=O
255	Antagonist	CCC[C@@H]1NC(=O)[C@@H](C(C)C)NC(=O)[C@@H](Cc2c[nH]c3ccccc23)NCCOc2ccccc2CCCNC1=O
196	Antagonist	CCC[C@@H]1NC(=O)[C@@H](C)NC(=O)[C@@H](Cc2ccc(O)cc2)NCCOc2ccccc2/C=C/CNC1=O
192	Antagonist	CCC[C@@H]1NC(=O)[C@@H](C(C)C)OC(=O)[C@@H](Cc2ccc(O)cc2)NCCOc2ccccc2CCCNC1=O
185	Antagonist	CC(C)[C@H]1NC(=O)[C@@H](Cc2ccc(O)cc2)NCCOc2ccccc2/C=C/CNC(=O)[C@H](Cc2ccccc2)NC1=O
79	Antagonist	CCC[C@@H]1NC(=O)[C@@H](C(C)C)NC(=O)[C@@H](Cc2ccc3ccccc3c2)NCCOc2ccccc2CCCNC1=O
78	Antagonist	CCC[C@@H]1NC(=O)[C@@H](C(C)C)NC(=O)[C@@H](Cc2ccccc2)NCCOc2ccccc2/C=C/CNC1=O
62	Antagonist	CC(C)C[C@@H]1NC(=O)[C@@H](C(C)C)NC(=O)[C@@H](Cc2ccc(O)cc2)NCCOc2ccccc2/C=C/CNC1=O
11	Antagonist	CCC[C@@H]1NC(=O)[C@@H](C(C)C)NC(=O)[C@@H](Cc2csc3ccccc23)NCCOc2ccccc2CCCNC1=O
0.36	–	CC[C@H](C)[C@H](NC(=O)[C@@H]1CCCN1C(=O)[C@@H](NC(=O)[C@@H](N)Cc1ccccc1)C(C)C)C(=O)N[C@@H](Cc1ccccc1)C(=O)N[C@H](C(=O)N[C@@H](Cc1ccc(O)cc1)C(=O)NCC(=O)N[C@@H](CCC(=O)O)C(=O)N[C@@H](CC(C)C)C(=O)N[C@@H](CCC(N)=O)C(=O)N[C@@H](CCCNC(=N)N)C(=O)N[C@@H](CCSC)C(=O)N[C@@H](CCC(N)=O)C(=O)N[C@@H](CCC(=O)O)C(=O)N[C@@H](CCCCN)C(=O)N[C@@H](CCC(=O)O)C(=O)N[C@@H](CCCNC(=N)N)C(=O)N[C@@H](CC(N)=O)C(=O)N[C@@H](CCCCN)C(=O)NCC(=O)N[C@@H](CCC(N)=O)C(=O)O)[C@@H](C)O [MOTILIN]
